Screening results (PubChem)
RTF Ca sens act – cardiac RTF calcium sensitization; IANBD-labeled TnC RTF fluorescence at EC20 calcium; 0% EC20 calcium, 100% full calcium; hit rate 0.24% among 340,000; P19429+P45379; activation, % at 7.2 µM;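 active means activation above the mean over all tested compounds plus 3 SD, cut at about 30% in these data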;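 further: rise in fluorescence read as greater calcium sensitivity of cardiac thin filaments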
CRFR2-BP antag – CRF-BP/CRF-R2 complex antagonism. HEK293 CRF-R2/CRF-BP, CRF-induced calcium fluorescence. inhibition, % at 11.8 µM. hit rate 0.59% among 350,000. AID 588475;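 active means inhibition of the ligand-induced calcium signal above about 50% at the single tested concentration, limit read from the data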
DDE Tn7 FP inh – disrupts Tn7 cyclic peptide binding to fibrin D-Dimer-E complex; P02675; FP displacement of FITC-Tn7 peptide from fibrin DD(E); 0% = median of compound wells per plate; inhibition, % at 8.3 µM; hit rate 0.13% among 370,000; AID 720508;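 active means inhibition above the mean of compounds falling within the control limits plus 3 SD of them, cut at about 14% in these data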
Target sequence (P02675 whole entry, looked up): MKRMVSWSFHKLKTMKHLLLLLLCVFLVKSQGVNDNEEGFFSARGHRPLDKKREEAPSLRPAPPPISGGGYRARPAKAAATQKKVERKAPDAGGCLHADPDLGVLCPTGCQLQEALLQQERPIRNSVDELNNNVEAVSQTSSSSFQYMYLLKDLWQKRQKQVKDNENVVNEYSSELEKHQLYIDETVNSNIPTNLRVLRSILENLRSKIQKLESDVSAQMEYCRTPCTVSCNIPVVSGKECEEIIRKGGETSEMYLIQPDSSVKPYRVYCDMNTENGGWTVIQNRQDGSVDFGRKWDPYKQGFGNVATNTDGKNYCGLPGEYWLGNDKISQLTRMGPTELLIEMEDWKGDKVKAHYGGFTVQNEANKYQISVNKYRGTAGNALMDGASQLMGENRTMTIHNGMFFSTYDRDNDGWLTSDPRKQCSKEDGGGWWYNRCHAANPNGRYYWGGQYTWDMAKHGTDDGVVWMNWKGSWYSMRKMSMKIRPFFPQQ
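Assay system: Fibrin-DD(E) protein isolated from polymerized human fibrin clots; read-out basis: percent inhibition; medium: Tris/NaCl/CaCl2 buffer, pH 7.8; signal: FP measurement; incubation: 10 min plus 3 h, room temperature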
CRFR2-BP ag – agonists of human CRF-binding protein/CRF-R2 receptor complex; activation, % at 13.2 µM; hit rate 0.46% among 350,000; HEK293 CRF-R2/CRF-BP, calcium dye fluorescence (FLIPR); percent of saturating CRF peptide response; AID 588473;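 active means activation of at least 50%, plus an integration ratio under a set limit after plate pattern correction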
DDE Tn6 FP inh – DD(E)-Tn6 binding inhibition, primary FP screen; P02675; Fibrin DD(E) TRITC-Tn6 fluorescence polarization displacement; inhibition, % at 8.3 µM; hit rate 0.21% among 370,000; AID 720509;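 active means inhibition above a per-campaign cutoff: mean of compounds within control limits plus 3 SD, cut at about 15% in these data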
RTF Ca sens inh – cardiac RTF calcium desensitization | AID 493244 | inhibition, % at 7.15 µM | IANBD-labeled cardiac RTF, Ca2+ fluorescence | hit rate 0.12% among 340,000;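 active means inhibition above the mean inhibition of all tested compounds plus 3 SD, cut at about 17% in these data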;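 further: assay run at fixed EC70 calcium of 1.6 mM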
Of the large screens only hits and unclear results are named; the others gave an inactive call. The list is not random: actives were taken first. Their share in the collection is about 1.4%.

COc1ccccc1NS(=O)(=O)c1ccc(N/N=C/c2c(C)nn(-c3ccccc3)c2N2CCCC2)c([N+](=O)[O-])c1	CRFR2-BP antag 55.7
COc1ccc([C@H]2C[C@@H](n3cc(C4CC4)nn3)[C@H](O)CN2CC2CCCCC2)cc1	none (no result: RTF Ca sens act, RTF Ca sens inh)
CC(=O)Nc1ccc(Sc2ncccc2C(=O)Nc2ccc(F)cc2)cn1	CRFR2-BP ag 156.1
O=C(Nc1ccc(Cl)cc1Cl)OC1CCC12CCC(c1ccccc1)CC2 (stereo not given)	none (no result: RTF Ca sens act, CRFR2-BP antag, CRFR2-BP ag, RTF Ca sens inh)
COC(=O)[C@@]12C[C@@H](CC(=O)NCCc3ccccc3OC)C(=O)N(Cc3ccco3)C1=CCC(C)(C)C2	none (no result: RTF Ca sens act, CRFR2-BP antag, CRFR2-BP ag, RTF Ca sens inh)
COc1ccc(Cn2c(-c3ccc(C)cc3)nc3c(c(=O)c4ccccc4n3C)c2=O)cc1	none
CCn1cc(C(=O)OCC(=O)c2cc(C)n(-c3ccc(OC(F)F)cc3)c2C)c(=O)c2ccc(C)nc21	CRFR2-BP antag 60
COC1=C(Br)C(=O)c2ncccc2C1=O	CRFR2-BP antag 57.8
CCOC(=O)[C@]12CCCCC/C=C\1N(Cc1ccc(OC)cc1)C(=O)[C@H]2CC(=O)NCCCOC	none (no result: RTF Ca sens act, CRFR2-BP antag, CRFR2-BP ag, RTF Ca sens inh)
N#Cc1c(-c2cccs2)nc(SCc2ccc(Cl)cc2)[nH]c1=O	CRFR2-BP antag 55.3
CCOC(=O)/C(C#N)=C(C)/C=C1\Sc2ccccc2N1CC	RTF Ca sens act 168.6, CRFR2-BP ag 121.7
CC(=O)Nc1ccc(N=Cc2c(O)c(C(=O)Nc3ccccc3)cc3ccccc23)cc1	CRFR2-BP ag 114.8 (no result: RTF Ca sens act, RTF Ca sens inh)
N#Cc1ccccc1Sc1ccccc1N	CRFR2-BP antag 56.5 (no result: DDE Tn7 FP inh, DDE Tn6 FP inh)
COCCN1C(=O)/C(=C/c2ccc(N3CCCC3)cc2C)SC1=S	RTF Ca sens act 68.7, CRFR2-BP ag 181.6
Cc1cc(C)cc(NC(=O)c2nnn(Cc3cc(C)ccc3C)c2N)c1	CRFR2-BP ag 53.6 (no result: DDE Tn7 FP inh, DDE Tn6 FP inh)
COc1ccc(C2C(C#N)=C(N)Oc3cc(O)ccc32)cc1OC (stereo not given)	none
CCCCCCNC(=O)C(C#N)c1nc2ccccc2nc1N1CCCC1 (stereo not given)	RTF Ca sens act 38.1, CRFR2-BP ag 181.6
CCNC(=O)c1cc2c(c(-c3cccc(-c4cccnc4)c3)n1)[C@H](CCO)N(S(C)(=O)=O)C2	none (no result: RTF Ca sens act, CRFR2-BP antag, CRFR2-BP ag, RTF Ca sens inh)
CCOC(=O)/C(=N\Nc1ccccc1[N+](=O)[O-])c1csc(N)n1	none
COc1cc(/C=C/C(=O)OCC(=O)N(CC(C)C)c2c(N)n(Cc3ccccc3)c(=O)[nH]c2=O)ccc1O	CRFR2-BP ag 119.6
C#CCNC(=O)C[C@H]1C[C@@]2(C(=O)OC)C(=C[C@H](C(C)(C)C)O[C@@H]2C)N(Cc2cccc3ccccc23)C1=O	none (no result: RTF Ca sens act, CRFR2-BP antag, CRFR2-BP ag, RTF Ca sens inh)
O=C(NC1CCCCN(Cc2cccc(C(F)(F)F)c2)C1=O)c1ccc(F)c(F)c1 (stereo not given)	none (no result: RTF Ca sens act, CRFR2-BP antag, CRFR2-BP ag, RTF Ca sens inh)
COC(=O)c1c(NC(=O)CC2Nc3ccccc3NC2=O)sc(C)c1C (stereo not given)	CRFR2-BP antag 52.7
Cc1ccc(O)c(C(=O)c2cc(C#N)c(=O)n(Cc3ccccc3)c2)c1	none
O=C(ON=C1CCN(c2ccc([N+](=O)[O-])cc2)CC1)c1ccccc1	CRFR2-BP antag 64.3
CCCCn1c(N)c(N(CC(C)C)C(=O)Cc2ccc(S(=O)(=O)N3CCOCC3)s2)c(=O)[nH]c1=O	CRFR2-BP ag 54.3
COc1ccc(CCNC(N)=S)cc1OC	CRFR2-BP antag 63
CC(NC(=O)COC(=O)C1(C)CC1(Cl)Cl)c1ccccc1 (stereo not given)	CRFR2-BP antag 54
COc1ccc(O)c(/C=C2/SC(=S)N(Cc3ccccc3)C2=O)c1	RTF Ca sens act 80.9, CRFR2-BP ag 73.8
CC(C)N1CC(C(=O)Nc2ccc(Br)c(Cl)c2)CC1=O (stereo not given)	CRFR2-BP antag 60.3
CC(C)(C)c1cc(C(=O)O)nn1-c1ccccc1	CRFR2-BP antag 67.8
COc1ccc(C(C(=O)Nc2ccc3c(c2)OCCO3)n2c(=O)c(-c3ccco3)nc3ccccc32)cc1 (stereo not given)	none (no result: RTF Ca sens act, CRFR2-BP antag, CRFR2-BP ag, RTF Ca sens inh)
CCOC(=O)c1c(NC(=O)C(C)Sc2cccc[n+]2[O-])sc2c1CCN(Cc1ccccc1)C2 (stereo not given)	CRFR2-BP ag 51.4 (no result: DDE Tn7 FP inh, DDE Tn6 FP inh)
CCN1/C(=C\C=C(C(C)=O)C(C)=O)Sc2ccccc21	RTF Ca sens act 78.5, CRFR2-BP ag 80.9
Cc1ccc(-c2csc(Nc3ccc(C(=O)O)cc3)[n+]2Cc2ccccc2)cc1	CRFR2-BP antag 69.0
CCOc1ccc(/C(O)=C2/C(=O)C(=O)N(CCN(CC)CC)C2c2ccco2)cc1 (stereo not given)	none
Oc1ccccc1N=Cc1c(O)ccc2ccccc12	CRFR2-BP ag 122.8
O=C(CCc1nc(-c2ccccc2F)no1)NCCc1ccccc1F	none (no result: RTF Ca sens act, CRFR2-BP antag, CRFR2-BP ag, RTF Ca sens inh)
CCCCCc1ccc(NC(=O)OCCCN2CCC3(CCC(c4ccccc4)CC3)C2=O)cc1 (stereo not given)	none (no result: RTF Ca sens act, CRFR2-BP antag, CRFR2-BP ag, RTF Ca sens inh)
O=C(CCSCc1ccc(Cl)cc1)NCc1cccs1	RTF Ca sens inh 17.8
CCC[C@H]1[C@@H](NC(=O)C2CCCCC2)CC[C@@]23CCCN2C(=O)CCC[C@@H]13	none (no result: RTF Ca sens act, CRFR2-BP antag, CRFR2-BP ag, RTF Ca sens inh)
O=C(OCc1cn(Cc2ccccc2)nn1)N1CCCC1	none (no result: RTF Ca sens act, CRFR2-BP antag, CRFR2-BP ag, RTF Ca sens inh)
CCOc1ccccc1C(=O)OCC(=O)NCC1CCCO1 (stereo not given)	CRFR2-BP antag 107.8
CC(=O)N1C[C@@H](CN2C(=O)CCC2=O)[C@@H]2C[C@H]1c1ccccc1N2C	none (no result: RTF Ca sens act, CRFR2-BP antag, CRFR2-BP ag, RTF Ca sens inh)
CC1(C(=O)NS(=O)(=O)c2ccc(Cl)s2)CCN1C(=O)Cc1ccc(Cl)cc1Cl (stereo not given)	none (no result: RTF Ca sens act, CRFR2-BP antag, CRFR2-BP ag, RTF Ca sens inh)
COc1ccc(CCn2c(C(C)C)nc3c(c(=O)c4ccccc4n3C)c2=O)cc1	CRFR2-BP ag 114.8 (no result: DDE Tn7 FP inh, DDE Tn6 FP inh)
CNC(=O)c1ccccc1NC(=O)c1ccco1	none
Cc1ccc(/C=C(\C#N)C(=O)NC(C)C)o1	none
Cc1c(C(=O)Nc2ccccc2)sc2ncn(CC(=O)N3CCCCC3)c(=O)c12	none
O=C(CSc1nnc(-c2cccnc2)n1-c1ccccc1)Nc1cccc2ccccc12	none (no result: RTF Ca sens act, CRFR2-BP antag, CRFR2-BP ag, RTF Ca sens inh)
COc1ccc(C(=O)c2no[n+]([O-])c2C(=O)c2ccc(OC)cc2)cc1	none
O=C(COC(=O)CC(c1ccccc1)c1ccccc1)NCc1ccc(Cl)cc1	CRFR2-BP ag 160.1
COc1cccc(CN2CCC(Oc3ccc(C(=O)NCc4ccccn4)cc3)CC2)c1O	CRFR2-BP antag 107.4
Cn1c(CCN2CCCCC2)nc2cc(NS(=O)(=O)c3ccc(Cl)cc3)ccc21	none
CC(=O)Nc1ccc(NC(=O)C(C)OC(=O)C2CCCCC2)cc1 (stereo not given)	CRFR2-BP antag 52.1
CC(C)NC(=S)N(CCc1ccncc1)C(C)C	CRFR2-BP antag 111.7
O=C(N/N=C/c1cc(Br)cc(Br)c1O)c1ccncc1	CRFR2-BP ag 166.5 (no result: RTF Ca sens act, RTF Ca sens inh)
CN1CC(=O)N(CC(=O)N2CCC(Cc3ccccc3)CC2)C1=O	CRFR2-BP antag 100.0
Cn1c(-c2ccc(C#N)cc2)c(C#Cc2ccccc2)c2ccccc21	none
